We go through 23 molecules from ChEMBL document CHEMBL2346621, “Discovery of novel tricyclic indole derived inhibitors of HCV NS5B RNA dependent RNA polymerase” (Bioorg Med Chem, 2013).

A short description of data set [1]: Cytotoxicity against human hepatoma cells assessed as cell viability by MTS assay. It is filed as cell-based. The method, boiled down:
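Cellular toxicity was measured by MTS assay, with GAPDH also used as an internal control, and expressed as CC50.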

The test system of data set [2] is Hepatitis C virus. The data set is described as follows: Antiviral activity against Hepatitis C virus infected in human hepatoma cells assessed as reduction in replicon RNA level. Type of data set: functional, organism-based, Hepacivirus hominis. Put shortly: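 Replicon-bearing hepatoma cells were used. EC50 is the concentration that reduces viral RNA levels by 50%.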

Data set [3] can be described thus: AUC (0 to 6 hrs) in rat at 10 mg/kg, po. Type of data set: ADME, organism-based. Further details: time < 6 hr, dose 10 mg/kg, route oral. Particulars: plasma. The method, boiled down: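 Rapid rat assay: single oral 10 mg/kg dose in 0.4% HPMC. Plasma AUC integrated over 0–6 h after dosing (AUC0–6 h).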
Data set [4] concerns Hepatitis C virus. The data set is described as follows: Inhibition of HCV-1b Con-1 C-terminal His6x-tagged NS5B delta21 RNA dependent RNA polymerase expressed in Escherichia coli JM109 (DE3) assessed as [alpha-33P]CTP incorporation in RNA after 30 mins by scintillation counting analysis. Particulars: Con1, JM 109, 0.5 h. Further details: species or system Hepatitis C virus subtype 1b.

Usually CC50 stands for the concentration that lowers cell viability or growth by half. What is called EC50 is the midpoint of the concentration-response curve. The term AUC(0-t) denotes exposure summed from dosing to a finite time, without extrapolation to infinity. Usually IC50 stands for the concentration that gives 50% inhibition. For the molecule `Cc1ccccc1Cn1c(C(=O)NS(C)(=O)=O)c(-c2ccc[nH]c2=O)c2c3occc3ccc21`, the CC50 in data set [1] was above 10000 nM. Also, the EC50 in data set [2] worked out at 50 nM. This molecule also gave an AUC(0-t) at 6 h in data set [3] of 1.2 µM·h. The IC50 in data set [4] was 10 nM.

With `O=C(NS(=O)(=O)Cc1ccccc1)c1c(-c2ccc[nH]c2=O)c2cc(Cl)ccc2n1Cc1cc(F)ccc1F`, the EC50 in data set [2] worked out at 1000 nM. The IC50 in data set [4] amounted to 10 nM.

With `O=C(O)c1c(-c2ccc[nH]c2=O)c2c3c(ccc2n1Cc1cc(F)ccc1F)CCC3`, the CC50 in data set [1] was above 10000 nM. In addition, the EC50 in data set [2] is 3500 nM. Also, the AUC(0-t) at 6 h in data set [3] amounted to 104 µM·h. Besides, the IC50 in data set [4] came to 27 nM.

As to `O=C(O)c1c(-c2ccc[nH]c2=O)c2c3c(ccc2n1Cc1cc(F)ccc1F)OC(F)(F)O3`, the half-maximal cytotoxic concentration (CC50) in data set [1] is above 10000 nM. For the same molecule, the EC50 in data set [2] came to 2000 nM. Besides, the IC50 in data set [4] is 7 nM.

On to `O=C(O)c1c(-c2ccc[nH]c2=O)c2c3scnc3ccc2n1Cc1cc(F)ccc1F`, for which, in data set [1], the CC50 is above 10000 nM. Also, the AUC(0-t) at 6 h in data set [3] is 104 µM·h. Further, in data set [4], the 50% inhibitory concentration (IC50) was 1700 nM.

On to `O=C(O)c1c(-c2ccc[nH]c2=O)c2c3ncsc3ccc2n1Cc1cc(F)ccc1F`, for which the CC50 in data set [1] was above 10000 nM. For the same molecule, the half-maximal effective concentration (EC50) in data set [2] amounted to 700 nM. Also, the IC50 in data set [4] was determined as 9 nM.

Turning to `O=C(O)c1c(-c2ccc[nH]c2=O)c2c3ccoc3ccc2n1Cc1cc(F)ccc1F`, the CC50 in data set [1] was above 10000 nM. Moreover, the EC50 in data set [2] came out at 3100 nM. In data set [4], the IC50 was 34 nM.

Regarding `O=C(O)c1c(-c2ccc[nH]c2=O)c2c3occc3ccc2n1Cc1cc(F)ccc1F`, the CC50 in data set [1] is above 10000 nM. Besides, the EC50 in data set [2] stood at 160 nM. In data set [3], this molecule came in with an AUC(0-t) at 6 h of 146 µM·h. For the same molecule, the IC50 in data set [4] came out at 31 nM.

In the case of `O=C(O)c1c(-c2ccc[nH]c2=O)c2c3c(ccc2n1Cc1cc(F)ccc1F)CCO3`, the CC50 in data set [1] is above 10000 nM. In data set [2], the half-maximal effective concentration (EC50) stood at 460 nM. Moreover, the AUC(0-t) at 6 h in data set [3] was determined as 11 µM·h. In addition, the concentration for half-maximal inhibition (IC50) in data set [4] amounted to 8 nM.

For `Cc1coc2c1ccc1c2c(-c2ccc[nH]c2=O)c(C(=O)O)n1Cc1cc(F)ccc1F`, the CC50 in data set [1] was above 10000 nM. Also, the IC50 in data set [4] is 2900 nM.

With `CCc1coc2c1ccc1c2c(-c2ccc[nH]c2=O)c(C(=O)O)n1Cc1cc(F)ccc1F`, the CC50 in data set [1] is above 10000 nM. For the same molecule, the IC50 in data set [4] was above 5000 nM.

With `O=C(O)c1c(-c2ccc[nH]c2=O)c2c3occ(Cl)c3ccc2n1Cc1cc(F)ccc1F`, in data set [1], the CC50 was above 10000 nM. Moreover, the EC50 in data set [2] worked out at 120 nM. The IC50 in data set [4] was 7 nM.

For the molecule `Cc1cc2ccc3c(c(-c4ccc[nH]c4=O)c(C(=O)O)n3Cc3cc(F)ccc3F)c2o1`, in data set [1], the CC50 was above 10000 nM. In addition, in data set [2], the EC50 came to 2000 nM. In data set [4], the IC50 was 21 nM.

Regarding `CS(=O)(=O)NC(=O)c1c(-c2ccc[nH]c2=O)c2c3occc3ccc2n1Cc1cc(F)ccc1F`, the CC50 in data set [1] was above 10000 nM. Further, the EC50 in data set [2] was 50 nM. In data set [3], this molecule showed an AUC(0-t) at 6 h of 11 µM·h. Besides, in data set [4], the IC50 was 9 nM.

For `CCS(=O)(=O)NC(=O)c1c(-c2ccc[nH]c2=O)c2c3occc3ccc2n1Cc1cc(F)ccc1F`, in data set [1], the CC50 is above 10000 nM. Besides, in data set [2], the EC50 came out at 110 nM. The same molecule returned an AUC(0-t) at 6 h in data set [3] of 0.7 µM·h. In addition, the IC50 in data set [4] stood at 6 nM.

`CC(C)S(=O)(=O)NC(=O)c1c(-c2ccc[nH]c2=O)c2c3occc3ccc2n1Cc1cc(F)ccc1F`: the CC50 in data set [1] was above 10000 nM. Moreover, the EC50 in data set [2] came out at 50 nM. In addition, in data set [3], the AUC(0-t) at 6 h worked out at 1 µM·h. Besides, the IC50 in data set [4] worked out at 8 nM.

As for `O=C(NS(=O)(=O)C1CC1)c1c(-c2ccc[nH]c2=O)c2c3occc3ccc2n1Cc1cc(F)ccc1F`, the CC50 in data set [1] was above 10000 nM. For the same molecule, in data set [2], the EC50 worked out at 50 nM. For the same molecule, the IC50 in data set [4] came out at 16 nM.

Regarding `CS(=O)(=O)NC(=O)c1c(-c2ccc[nH]c2=O)c2c3occc3ccc2n1Cc1ccc(F)cc1F`, the CC50 in data set [1] is above 10000 nM. Further, the EC50 in data set [2] came out at 80 nM. This molecule also came in with an AUC(0-t) at 6 h in data set [3] of 2.4 µM·h. Moreover, the IC50 in data set [4] was 31 nM.

Turning to `CS(=O)(=O)NC(=O)c1c(-c2ccc[nH]c2=O)c2c3occc3ccc2n1Cc1ccccc1F`, in data set [1], the CC50 is above 10000 nM. For the same molecule, in data set [2], the EC50 was found to be 100 nM. Also, the AUC(0-t) at 6 h in data set [3] is 9.5 µM·h. Also, in data set [4], the concentration for half-maximal inhibition (IC50) came out at 8 nM.

Take `Cc1ccc(Cn2c(C(=O)NS(C)(=O)=O)c(-c3ccc[nH]c3=O)c3c4occc4ccc32)c(C)c1`: in data set [1], the CC50 is above 10000 nM. Besides, in data set [2], the half-maximal effective concentration (EC50) is 60 nM. In data set [4], the IC50 worked out at 6 nM.

Turning to `CS(=O)(=O)NC(=O)c1c(-c2ccc[nH]c2=O)c2c3occc3ccc2n1Cc1cc(C(N)=O)ccc1F`, in data set [1], the CC50 is above 10000 nM. Moreover, in data set [2], the EC50 was 30 nM. Further, the IC50 in data set [4] was 10 nM.

For the molecule `Cc1cccc(Cn2c(C(=O)NS(C)(=O)=O)c(-c3ccc[nH]c3=O)c3c4occc4ccc32)c1F`, in data set [1], the CC50 is above 10000 nM. Moreover, in data set [2], the EC50 amounted to 30 nM. Also, the AUC(0-t) at 6 h in data set [3] came out at 0.3 µM·h. Moreover, the IC50 in data set [4] came to 3 nM.

For the molecule `CS(=O)(=O)NC(=O)c1c(-c2ccc[nH]c2=O)c2c3occc3ccc2n1Cc1ccccc1Cl`, the CC50 in data set [1] was above 10000 nM. For the same molecule, in data set [2], the EC50 was found to be 50 nM. Moreover, in data set [4], the IC50 came to 3 nM.
